The results in this text go back to ChEMBL document CHEMBL1165859, “Synthesis, antiproliferative, acute toxicity and assessment of antiandrogenic activities of some newly synthesized steroidal lactams” (Eur J Med Chem, 2010).

The structures appear in SMILES notation. Activity calls are given as the source filed them. The calls are words filed in the database; no cut-off is given here.

In series [1] the test system is DU-145. The series is described as follows: Antiproliferative activity against human DU145 cells assessed as growth inhibition at 5 ug/mL after 48 hrs by MTT assay relative to control. In kind it is functional. Conditions: for inhibition of growth at 5 µg/mL: DU-145, 48 h, read-out: GI. In outline: (§1)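 DU-145 cells grown in DMEM with 10% heat-inactivated FBS and streptomycin/penicillin at 37 °C, 5% CO2. Cells seeded at 5×10³/well and left to attach 24 h. Compounds in ethanol, final 0.01, 0.5, 1.0, 2.0 and 5.0 µg/mL, given in triplicate for 48 h. MTT added for 4 h, formazan dissolved in DMSO, A570 read. Viability is A(test)/A(control)×100, mean ± SEM of 3 experiments. IC50 taken from a linear log dose–response fit.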

For series [2], the system named is DU-145. The series is described as follows: Antiproliferative activity against human DU145 cells assessed as growth inhibition at 2 ug/mL after 48 hrs by MTT assay relative to control. Type of series: functional. Conditions: for inhibition of growth at 2 µg/mL: DU-145, 48 h, read-out: GI. In outline: as §1
Background: Formazan colour is commonly taken as a measure of viable cells.

The nature of series [3]: Cytotoxicity against Balb/C mouse macrophages assessed as cell viability at 5 ug/ml after 24 hrs by MTT assay. Type of series: cell-based, Macrophage. Conditions: read-out: Activity.
The subject of series [4] is DU-145. The experiment in a line: Antiproliferative activity against human DU145 cells assessed as growth inhibition at 1 ug/mL after 48 hrs by MTT assay relative to control. In kind it is functional. The conditions noted are these: for inhibition of growth at 1 µg/mL: DU-145, 48 h, read-out: GI. In outline:
as §1

Series [5] concerns Rattus norvegicus. The series is described as follows: Antiandrogenic activity in Sprague-Dawley rat assessed as increase of serum testosterone level at 40 mg/kg, ip equimolar dose of finasteride after 6 hrs by ELISA. Type of series: functional. In outline: (§2)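 Intact male Sprague Dawley rats (200–250 g), 5 per group. Compounds suspended in olive oil:ethanol (95:5), single intraperitoneal dose equimolar to 40 mg/kg finasteride; controls received vehicle alone. Blood taken by cardiac puncture under diethyl ether anaesthesia 6 h after dosing. Serum testosterone measured by competitive ELISA (T-antibody-coated wells, HRP-T conjugate, 4 h at 37 °C, H2O2 substrate 20 min, H2SO4 stop) at 450 nm. Results are mean ± SEM.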

Series [6] deals with DU-145. The experiment in a line: Antiproliferative activity against human DU145 cells assessed as growth inhibition at 0.5 ug/mL after 48 hrs by MTT assay relative to control. Conditions: for inhibition of growth at 0.5 µg/mL: DU-145, 48 h, read-out: GI. Type of series: functional. An outline of the steps: as §1
Series [7] has as its system DU-145. The series is described as follows: Antiproliferative activity against human DU145 cells assessed as growth inhibition at 0.01 ug/mL after 48 hrs by MTT assay relative to control. In kind it is functional. The conditions noted are these: for inhibition of growth at 0.01 µg/mL: DU-145, 48 h, read-out: GI. An outline of the steps:
as §1

The subject of series [8] is DU-145. The series is described as follows: Antiproliferative activity against human DU145 cells assessed as growth inhibition after 48 hrs by MTT assay. In kind it is functional, cell-based. Conditions: DU-145, 48 h. An outline of the steps:
as §1

Series [9] is described as follows: Cytotoxicity against Balb/C mouse macrophages assessed as cell viability after 24 hrs by MTT assay. Conditions: Macrophage. Type of series: cell-based.
The test system of series [10] is Rattus norvegicus. The experiment in a line: Antiandrogenic activity in ip dosed Sprague-Dawley rat assessed as increase of serum testosterone level after 6 hrs by ELISA (reference value: 0.742 +/- 0.07 ng/ml). In kind it is functional. An outline of the steps: as §2
For orientation: An ELISA detects its analyte on a solid surface through an enzyme-linked reagent.

Turning to `C[C@]12CC[C@H](OC(=O)CCl)CC1=CC[C@@H]1[C@@H]2CC[C@]2(C)NC(=O)CC[C@@H]12`, the “growth inhibition (GI)” value in [1], in series [2], in series [4], in series [6] and in [7] was “inactive” in each case. Besides, in series [3], the viability at 24 h, 5 ug/ml worked out at 6%. Moreover, in series [5] (route intraperitoneal), the Activity was determined as 0.82 ng/mL.

The term IC50 denotes the midpoint of a concentration-inhibition curve. For the molecule `C[C@]12CC[C@H](OC(=O)c3ccccc3)CC1=CC[C@@H]1[C@@H]2CC[C@]2(C)NC(=O)CC[C@@H]12`, in series [1], the inhibition of growth at 5 µg/mL stood at 63.6%. Besides, in series [2], the inhibition of growth at 2 µg/mL worked out at 45%. The inhibition of growth at 1 µg/mL in series [4] stood at 38.8%. The outcome in [5] was Active. In series [6], the inhibition of growth at 0.5 µg/mL came out at 35.7%. Further, the IC50 in [8] is 9.5 µM. In series [7], the inhibition of growth at 0.01 µg/mL stood at 28.1%.

The term LC50 denotes the concentration lethal to half of the exposed cells or organisms. On to `C[C@]12CC[C@H](OC(=O)Cc3ccccc3)CC1=CC[C@@H]1[C@@H]2CC[C@]2(C)NC(=O)CC[C@@H]12`, for which the inhibition of growth at 5 µg/mL in series [1] was determined as 73.1%. In [2], the inhibition of growth at 2 µg/mL turned out to be 48.3%. In addition, the “growth inhibition (GI)” value in series [4], in series [6] and in series [7] was “inactive” each time. Also, the LC50 in [9] was found to be 26 µM. The outcome in series [5] was Active. For the same molecule, the IC50 in [8] is 7.1 µM.

As to `C[C@]12CC[C@H](OC(=O)c3ccc(O)cc3)CC1=CC[C@@H]1[C@@H]2CC[C@]2(C)NC(=O)CC[C@@H]12`, the inhibition of growth at 5 µg/mL in [1] is 69.5%. The inhibition of growth at 2 µg/mL in series [2] came out at 65.6%. Also, in [4], the inhibition of growth at 1 µg/mL came to 59.2%. Also, in series [5], the outcome was Active. Moreover, the inhibition of growth at 0.5 µg/mL in [6] is 51.4%. For the same molecule, in series [8], the IC50 worked out at 5.7 µM. The inhibition of growth at 0.01 µg/mL in [7] amounted to 30.7%.

`C[C@]12CC[C@H](OC(=O)COc3ccccc3)CC1=CC[C@@H]1[C@@H]2CC[C@]2(C)NC(=O)CC[C@@H]12`: the “growth inhibition (GI)” value in [1], in [2], in [4], in series [6] and in series [7] was “inactive” throughout. Besides, the result in [5] was Active.

As to `C[C@]12CC[C@H](OC(=O)c3ccc(Cl)cc3)CC1=CC[C@@H]1[C@@H]2CC[C@]2(C)NC(=O)CC[C@@H]12`, the inhibition of growth at 5 µg/mL in series [1] is 67.6%. The inhibition of growth at 2 µg/mL in series [2] is 49.4%. The viability at 24 h, 5 ug/ml in [3] stood at 6%. Moreover, the inhibition of growth at 1 µg/mL in series [4] came out at 42.2%. The result in [5] was Active. Further, the inhibition of growth at 0.5 µg/mL in [6] turned out to be 27.9%. Moreover, the IC50 in [8] turned out to be 8.3 µM. The inhibition of growth at 0.01 µg/mL in series [7] worked out at 19%.

Regarding `C[C@]12CC[C@H](OC(=O)c3ccc([N+](=O)[O-])cc3)CC1=CC[C@@H]1[C@@H]2CC[C@]2(C)NC(=O)CC[C@@H]12`, the inhibition of growth at 5 µg/mL in [1] was determined as 88.9%. In series [2], the inhibition of growth at 2 µg/mL was found to be 73.5%. The inhibition of growth at 1 µg/mL in series [4] was determined as 57.9%. Besides, the outcome in [5] was Active. The inhibition of growth at 0.5 µg/mL in [6] is 41.4%. Moreover, the IC50 in [8] came to 5.2 µM. Besides, the inhibition of growth at 0.01 µg/mL in series [7] stood at 33.9%.

For the molecule `Cc1ccc(C(=O)O[C@H]2CC[C@@]3(C)C(=CC[C@@H]4[C@@H]3CC[C@]3(C)NC(=O)CC[C@@H]43)C2)cc1`, the inhibition of growth at 5 µg/mL in series [1] came to 77%. Moreover, in series [2], the inhibition of growth at 2 µg/mL was 68.1%. The inhibition of growth at 1 µg/mL in series [4] turned out to be 40.7%. Moreover, the result in series [5] was Active. The inhibition of growth at 0.5 µg/mL in series [6] stood at 29.5%. In addition, the IC50 in series [8] is 7.5 µM. The inhibition of growth at 0.01 µg/mL in [7] stood at 21.6%.

Take `CC(C)(C)NC(=O)[C@H]1CC[C@H]2[C@@H]3CC[C@H]4NC(=O)C=C[C@]4(C)[C@H]3CC[C@]12C` [FINASTERIDE]: the inhibition of growth at 5 µg/mL in [1] came to 78.5%. For the same molecule, the inhibition of growth at 2 µg/mL in series [2] came out at 36%. The inhibition of growth at 1 µg/mL in series [4] worked out at 16.5%. Further, the Activity in series [10] is 1.26 ng/mL. Also, the inhibition of growth at 0.5 µg/mL in series [6] amounted to 8.83%. Further, the IC50 in series [8] was 3.9 µM. Further, the inhibition of growth at 0.01 µg/mL in series [7] is 5%.

With `C[C@]12CC[C@H](O)CC1=CC[C@@H]1[C@@H]2CC[C@]2(C)NC(=O)CC[C@@H]12`, the “growth inhibition (GI)” value in series [1], in [2], in series [4], in [6] and in series [7] was “inactive” in each case. Also, the outcome in series [5] was Active.

Take `C[C@]12CC[C@H](OC(=O)c3ccc(N)cc3)CC1=CC[C@@H]1[C@@H]2CC[C@]2(C)NC(=O)CC[C@@H]12`: in series [1], the inhibition of growth at 5 µg/mL turned out to be 82.4%. For the same molecule, in [2], the inhibition of growth at 2 µg/mL is 48%. Also, the inhibition of growth at 1 µg/mL in [4] is 45%. Moreover, the outcome in series [5] was Active. In series [6], the inhibition of growth at 0.5 µg/mL was 43.4%. In addition, the IC50 in series [8] is 7.1 µM. Also, the inhibition of growth at 0.01 µg/mL in [7] is 30.5%.

Regarding `COc1ccc(C(=O)O[C@H]2CC[C@@]3(C)C(=CC[C@@H]4[C@@H]3CC[C@]3(C)NC(=O)CC[C@@H]43)C2)cc1`, the inhibition of growth at 5 µg/mL in series [1] is 43%. Besides, the inhibition of growth at 2 µg/mL in series [2] was found to be 33.9%. Besides, the inhibition of growth at 1 µg/mL in series [4] came to 21.3%. Besides, the Activity in series [5] (route intraperitoneal) amounted to 1.05 ng/mL. The inhibition of growth at 0.5 µg/mL in series [6] was 25.2%. Moreover, the IC50 in series [8] stood at 15.1 µM. Further, the inhibition of growth at 0.01 µg/mL in series [7] turned out to be 17.4%.
